This is a sample that favours compounds with a hit; in the whole collection about 1.8% have one here.
SUMO Mot1 rescue – yeast Mot1-301 growth rescue at high temperature, primary screen, SUMOylation pathway inhibitor project, S. cerevisiae, ATP luminescence, 38.5C; S. cerevisiae Mot1-301 growth rescue; percent above DMSO median, 100 means doubled; growth rescue, % at 18.8 µM; 320,000 compounds, 1% hits; AID 2716, 2010;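 active means every valid replicate shows activation above 250% relative to neutral control wells; inactive means the rest, any valid replicate at or below 250%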;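 further: OY570 slx delta 5 strain wells were the positive control but not used for scaling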
Cneo AK release – Cryptococcus neoformans cell lysis inducers, primary screen, AK release luminescence, single concentration; C. neoformans lysis, adenylate kinase release luminescence, 4 h; normalised: neutral wells 0, clomiphene wells 100; 360,000 compounds, 0.2% hits; lysis activity, % at 15 µM;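 active means mean lysis activity across replicates of at least 80%, whatever share of replicates individually reach that level; inactive means mean lysis activity below 80%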
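Assay system: C. neoformans cells. Amount: yeast cell density of 5 × 10^6 cells/mL. Technique: AK luminescence. Buffer or medium: YPD. Times: static 4 h at 37 °C with compound, 1 h detection. Dosing: single-point compound dose. Read-out: lysis from increased AK signal.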
C2C12 statin – suppressors of statin myotoxicity in C2C12 myotubes, primary screen, cell-based, single point, plate reader. C2C12 myotubes + simvastatin, ATP luminescence, 48 h; scaled: DMSO 0, geranylgeraniol control 100. rescue of ATP level, % at 7.49 µM. 330,000 compounds, 0.78% hits;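 active means mean ATP rescue above about 67%, or every replicate alone reaching that limit, limit read from the data, passing the limit was not always enough; inconclusive means no clear call, values can overlap the other calls; inactive means mean under the limit and some replicate under it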;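 further: myotubes were challenged with 10 µM simvastatin during compound exposure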
Efflux pump inh – inhibitors of Candida efflux pumps in yeast, primary screen, S. cerevisiae, Nile Red, multiplex; S. cerevisiae Candida pump triplex; inhibition, % at 10 µM; 330,000 compounds, 0.44% hits; AID 485275, 2010;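 active means plate passing quality check with inhibition over a set limit, or well fluorescence over plate mean plus 4 SD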;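 further: Nile Red retained in pooled yeast measured as flow cytometry median fluorescence; 0% = buffer negative control and 100% = Enniatin B positive control; higher means more Nile Red kept so more efflux inhibition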
Starred values were filed as active, the others as inactive; ? = inconclusive; . = not tested or not shown; ! = not confirmed by another sample.

SMILES	SUMO Mot1 rescue	Cneo AK release	C2C12 statin	Efflux pump inh
C[C@@H]1CN([C@H](C)CO)C(=O)c2cc(-c3cccc(F)c3)cnc2O[C@H]1CN(C)Cc1ccccc1	.	116*	-5	.
COc1cc2nc(N(C)C)nc(N)c2cc1OC	1	1	78*	0
COCC#Cc1ccc2c(c1)O[C@H](CN(C)C)[C@H](C)CN([C@@H](C)CO)S2(=O)=O	.	7	12	.
COc1ccc(N2CCN(C3CCCN(Cc4ccc(F)c(F)c4)C3)CC2)cc1 (centres undefined)	13	-3	12	0
C[C@H]1CN([C@@H](C)CO)C(=O)CCCn2cc(nn2)CO[C@@H]1CN(C)Cc1ccc(C(F)(F)F)cc1	.	82*	-2	.
C[C@@H]1CN([C@@H](C)CO)C(=O)CCCn2cc(nn2)CO[C@@H]1CN(C)Cc1ccc2c(c1)OCO2	.	114*	-8	.
COc1ccc2[nH]c(C(=O)Nc3ccc(C)c(F)c3)cc2c1	-6	.	.	0
O=C(c1ccccc1)c1ccc(OCCCCN2CCCCC2)cc1	4	2	.	0
Cc1cccc(CSc2nnc(-c3cccs3)n2Cc2ccco2)c1	-17	-6	.	0
O=C1NC(=Nc2ccccc2)SC1(CO)CO	15	-1	5	0
COc1ccc(N(CC(=O)N2CCN(c3cccc(C)c3)C(C)C2)S(=O)(=O)c2c(C)n[nH]c2C)cc1 (centres undefined)	0	3	9	0
C[C@@H]1CN([C@H](C)CO)C(=O)c2cc(/C=C/c3ccccc3)cnc2O[C@@H]1CN(C)Cc1ccccc1	.	5	10	.
COC(=O)NNC(=O)COc1ccc(Cl)cc1	13	-3	94*	0
C[C@@H]1CN([C@H](C)CO)S(=O)(=O)c2ccc(-c3ccc(C(=O)N(C)C)cc3)cc2O[C@H]1CN(C)C(=O)Cc1ccccn1	.	93*!	3	.
Clc1cc(Br)ccc1OCCCn1ccnc1	286	.	1	0
CN(C)Cc1csc(NC(=O)Nc2ccccc2Oc2ccccc2)n1	.	-2	73*	.
CCOC(=O)c1c(-c2ccc(C)cc2)csc1NC(=S)NC(=O)c1ccccc1	-23	-2	-52	0
Oc1c(Cl)cc(Cl)cc1Sc1cc(Cl)cc(Cl)c1O	282*	.	.	0
CO[C@H]1CC[C@@H]2CCOc3ccc(C#N)cc3C(=O)N(C)C[C@@H](OC)[C@@H](C)C(=O)N(C)C[C@H]1O2	.	3	75*	.
C[C@@H]1CN([C@@H](C)CO)C(=O)Cc2cc(NS(C)(=O)=O)ccc2O[C@H]1CN(C)Cc1ccc(Cl)c(Cl)c1	.	5	-25	.
O=C(COC(=O)c1cncc(Br)c1)NCc1ccco1	414*	.	.	0
Cc1ccc(S(=O)(=O)N(C)C[C@H]2Oc3ncc(Br)cc3C(=O)N([C@@H](C)CO)C[C@H]2C)cc1	.	39	-3	.
COc1ccc(C(=O)Nc2ccccc2N2CCOCC2)cc1Br	-7	-2	117*	0
NCCCNc1nc(N)c([N+](=O)[O-])c(NC2CCCCC2)n1	-12	0	105*	0
O=C(COC(=O)c1cnccn1)c1ccc(Br)cc1	-20	2	-4	0
SMILES	SUMO Mot1 rescue	Cneo AK release	C2C12 statin	Efflux pump inh
Oc1ccc(Cl)cc1-c1cc(-c2ccccc2)n[nH]1	343*	-2	9	0
Cc1cc(C)c(S(=O)(=O)c2ccccc2)c(=O)[nH]1	243	.	6	0
O=C(Nc1ccc(N2CCN(C(=O)c3ccccc3)CC2)c(Cl)c1)c1ccco1	-14	-1	122*	0
CCN(CC)CCNC(=O)Cn1ncc2ccccc2c1=O	776*	.	.	0
CCCNC(=O)C(=O)c1cccn1-c1ccsc1C(=O)OC	-2	0	119*	0
Cc1cccnc1NC(=O)Nc1cccc(F)c1	.	-2	3	.
CCC(=O)N1CCc2cc(Br)cc(S(=O)(=O)CC(=O)OC)c21	11	0	105*	0
N#Cc1nc(N2CCOCC2)nc(N2CCOCC2)n1	-19	5	-3	0
CCOc1c(Cl)cc(CNc2ccc(S(N)(=O)=O)cc2)cc1OC	.	.	.	0
Cc1cccc(OCCCC(=O)Nc2ccccc2C(F)(F)F)c1	-6	0	97*	0
COC(=O)CSc1nc(C2CC2)cc(C(F)(F)F)c1C#N	381	1	99*	0
COc1ccc(S(=O)(=O)NCCc2nnc3ccc(SCC(=O)Nc4cc(C)on4)nn23)cc1	7	.	.	0
C[C@H](CO)N1C[C@H](C)[C@@H](CN(C)CC2CCCC2)Oc2ncc(-c3ccc(F)cc3)cc2C1=O	.	2	-2	.
C[C@H]1CN([C@@H](C)CO)C(=O)Cc2cc(NC(=O)Nc3ccccc3)ccc2O[C@@H]1CN(C)C(=O)Nc1ccc2c(c1)OCO2	.	101*	4	.
CCN(CC)Cc1c(O)ccc2c1O/C(=C\C=C\c1ccccc1)C2=O	2	-3	106*	0
C#CNC(=O)C1(CC=C)CCNCC1	7	0	100*	.
C[C@@H]1CN([C@H](C)CO)C(=O)c2cc(-c3ccc(F)cc3)cnc2O[C@@H]1CN(C)Cc1ccc(F)cc1	.	.	14	.
Cc1nnc(NC(=O)c2ccccc2Br)s1	302*	-2	-2	0
C[C@@H]1CN([C@@H](C)CO)C(=O)Cc2cc(NC(=O)CCC(F)(F)F)ccc2O[C@H]1CN(C)Cc1ccc(Oc2ccccc2)cc1	.	0	87*	.
CCOc1ccc(NC(=O)CN(c2ccc(OC)cc2)S(C)(=O)=O)cc1	3	8	111*	0
C/C(=N\OCC(=O)Nc1cc(C)cc(C)c1)c1ccc2c(c1)OCCO2	-1	0	5	0
O=C(CCN1CCCCC1)NCC[C@@H]1CC[C@H](NC(=O)c2ccc(F)cc2)[C@@H](CO)O1	.	86*	3	.
NC(=O)COC(=O)C(Cc1ccccc1)NS(=O)(=O)c1ccccc1F (centres undefined)	4	0	109*	0
Cc1n[nH]c(C)c1S(=O)(=O)N1CCc2ccccc21	.	0	11	0
CCOc1ccc(-c2cn(CCC#N)cn2)cc1	-6	0	14	0
O=C(CN1CCCCC1)Nc1ccc(N2CCCCCC2)cc1	12	.	.	0
Cc1ccc(SC(CC(=O)c2ccc(F)cc2)C(=O)O)cc1 (centres undefined)	-4	-1	13	0
CCc1ccc(NC(=O)c2cnc3scc(C)n3c2=O)cc1	44	0	-17	0
C[C@H]1CN([C@@H](C)CO)C(=O)Cc2cc(NC(=O)Nc3ccc(F)cc3)ccc2O[C@H]1CN(C)S(=O)(=O)c1cn(C)cn1	.	.	-15	.
O=C(CCCN1CCN(c2ccccn2)CC1)c1ccc(F)cc1	351*	37	0	0
